Data on one molecule can be found in ChEMBL document CHEMBL4011598, “Sulfonamides as Selective NaV1.7 Inhibitors: Optimizing Potency and Pharmacokinetics While Mitigating Metabolic Liabilities” (J Med Chem, 2017).

In data set [1] the target is T1, Sodium channel protein type 9 subunit alpha (Homo sapiens, UniProt Q15858). Nature of the data set: Inhibition of human Nav1.7 at resting/closed state expressed in HEK293 cells at -140 mV holding potential by manual whole cell patch clamp electrophysiology assay. The class given is cell-based. In general terms: Patch clamp records ionic current or voltage across a cell membrane.

Data set [2] addresses Voltage-gated inwardly rectifying potassium channel KCNH2 (Homo sapiens, UniProt Q12809). Put plainly: Inhibition of human hERG by patch clamp method. (In general: The hERG channel carries a current that helps repolarise heart muscle cells.)
A short description of data set [3]: Total clearance in rat at 0.5 mg/kg, iv. The class given is ADME, organism-based. The note with it: in vivo. The procedure, abridged:
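Male rats given a single 0.5 mg/kg iv dose in DMSO. Unbound clearance (CLu) is total clearance divided by fu, the unbound fraction in plasma.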

Data set [4] in a line: Intrinsic clearance in human liver microsomes at 1 uM after 1 to 40 mins in presence of NADPH by LC-MS/MS analysis. The class given is ADME, microsome. The note with it: read-out: CLH.
A short description of data set [5]: Tmax in rat at 10 mg/kg, po. Conditions: in vivo. Format: ADME, organism-based.
The test system of data set [6] is Canis familiaris. Nature of the data set: Unbound clearance in dog at 0.25 mg/kg, iv. Conditions: in vivo. The class given is ADME, organism-based, Canis lupus familiaris. The procedure, abridged: (§1)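 Male dogs received a single 0.25 mg/kg iv dose in DMSO. Unbound clearance (CLu) is total clearance divided by fu, the unbound fraction in plasma.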
Data set [7] has as its target T1, Sodium channel protein type 9 subunit alpha. Nature of the data set: Inhibition of human Nav1.7 expressed in HEK293 cells assessed as reduction in peak inward current by ionworks quattro electrophysiology assay. Format: cell-based.
The target of data set [8] is Sodium channel protein type 9 subunit alpha (Rattus norvegicus, UniProt O08562). Nature of the data set: Inhibition of rat Nav1.7 expressed in HEK293T cells incubated for 3 to 5 mins at -125 mV holding potential by electrophysiology assay. Format: cell-based.
Data set [9] deals with T2, Cytochrome P450 1A2 (Homo sapiens, UniProt P05177).
T2 sequence (P05177 whole entry): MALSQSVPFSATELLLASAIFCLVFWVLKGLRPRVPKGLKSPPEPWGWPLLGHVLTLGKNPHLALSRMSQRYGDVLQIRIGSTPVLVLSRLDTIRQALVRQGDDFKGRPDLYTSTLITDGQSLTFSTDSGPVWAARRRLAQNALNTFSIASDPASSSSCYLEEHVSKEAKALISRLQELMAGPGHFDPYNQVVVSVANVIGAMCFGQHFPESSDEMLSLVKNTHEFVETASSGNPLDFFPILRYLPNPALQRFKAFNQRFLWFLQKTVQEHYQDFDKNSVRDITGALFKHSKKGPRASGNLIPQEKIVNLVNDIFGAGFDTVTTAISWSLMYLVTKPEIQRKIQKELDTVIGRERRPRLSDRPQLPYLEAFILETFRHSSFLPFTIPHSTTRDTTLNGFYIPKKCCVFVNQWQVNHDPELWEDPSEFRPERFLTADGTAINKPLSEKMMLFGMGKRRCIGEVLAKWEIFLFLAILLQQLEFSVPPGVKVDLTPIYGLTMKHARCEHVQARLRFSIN
Nature of the data set: Inhibition of CYP1A2 (unknown origin). The class given is ADME.

The target of data set [10] is Sodium channel protein type 3 subunit alpha (Homo sapiens, UniProt Q9NY46). Nature of the data set: Inhibition of human Nav1.3 expressed in CHO cells assessed as reduction in peak inward current by ionworks quattro electrophysiology assay. Format: cell-based.
The target in data set [11] is Sodium channel protein type 8 subunit alpha (Homo sapiens, UniProt Q9UQD0). Nature of the data set: Inhibition of human Nav1.6 expressed in HEK293 cells assessed as reduction in peak inward current by ionworks quattro electrophysiology assay. The class given is cell-based.
Data set [12] is described as follows: Oral bioavailability in rat at 10 mg/kg. The class given is ADME, organism-based. The note with it: in vivo.
The nature of data set [13]: Volume of distribution at steady state in dog at 0.25 mg/kg, iv. The class given is ADME, organism-based, Canis lupus familiaris. Conditions: in vivo, read-out: Vdss. The procedure, abridged:
as §1

SMILES strings stand for the structures. A value given as a limit tells only on which side of the number the result lay.

As usually defined, the IC50 is the concentration that gives 50% inhibition. One may read the clearance as the rate of elimination divided by the concentration. The Tmax is the time at which the peak concentration occurs. The bioavailability is the share of a dose that reaches the circulation, judged against a reference dose that is usually intravenous. Read a high bioavailability as good availability.

T1 sequence (Q15858 whole entry): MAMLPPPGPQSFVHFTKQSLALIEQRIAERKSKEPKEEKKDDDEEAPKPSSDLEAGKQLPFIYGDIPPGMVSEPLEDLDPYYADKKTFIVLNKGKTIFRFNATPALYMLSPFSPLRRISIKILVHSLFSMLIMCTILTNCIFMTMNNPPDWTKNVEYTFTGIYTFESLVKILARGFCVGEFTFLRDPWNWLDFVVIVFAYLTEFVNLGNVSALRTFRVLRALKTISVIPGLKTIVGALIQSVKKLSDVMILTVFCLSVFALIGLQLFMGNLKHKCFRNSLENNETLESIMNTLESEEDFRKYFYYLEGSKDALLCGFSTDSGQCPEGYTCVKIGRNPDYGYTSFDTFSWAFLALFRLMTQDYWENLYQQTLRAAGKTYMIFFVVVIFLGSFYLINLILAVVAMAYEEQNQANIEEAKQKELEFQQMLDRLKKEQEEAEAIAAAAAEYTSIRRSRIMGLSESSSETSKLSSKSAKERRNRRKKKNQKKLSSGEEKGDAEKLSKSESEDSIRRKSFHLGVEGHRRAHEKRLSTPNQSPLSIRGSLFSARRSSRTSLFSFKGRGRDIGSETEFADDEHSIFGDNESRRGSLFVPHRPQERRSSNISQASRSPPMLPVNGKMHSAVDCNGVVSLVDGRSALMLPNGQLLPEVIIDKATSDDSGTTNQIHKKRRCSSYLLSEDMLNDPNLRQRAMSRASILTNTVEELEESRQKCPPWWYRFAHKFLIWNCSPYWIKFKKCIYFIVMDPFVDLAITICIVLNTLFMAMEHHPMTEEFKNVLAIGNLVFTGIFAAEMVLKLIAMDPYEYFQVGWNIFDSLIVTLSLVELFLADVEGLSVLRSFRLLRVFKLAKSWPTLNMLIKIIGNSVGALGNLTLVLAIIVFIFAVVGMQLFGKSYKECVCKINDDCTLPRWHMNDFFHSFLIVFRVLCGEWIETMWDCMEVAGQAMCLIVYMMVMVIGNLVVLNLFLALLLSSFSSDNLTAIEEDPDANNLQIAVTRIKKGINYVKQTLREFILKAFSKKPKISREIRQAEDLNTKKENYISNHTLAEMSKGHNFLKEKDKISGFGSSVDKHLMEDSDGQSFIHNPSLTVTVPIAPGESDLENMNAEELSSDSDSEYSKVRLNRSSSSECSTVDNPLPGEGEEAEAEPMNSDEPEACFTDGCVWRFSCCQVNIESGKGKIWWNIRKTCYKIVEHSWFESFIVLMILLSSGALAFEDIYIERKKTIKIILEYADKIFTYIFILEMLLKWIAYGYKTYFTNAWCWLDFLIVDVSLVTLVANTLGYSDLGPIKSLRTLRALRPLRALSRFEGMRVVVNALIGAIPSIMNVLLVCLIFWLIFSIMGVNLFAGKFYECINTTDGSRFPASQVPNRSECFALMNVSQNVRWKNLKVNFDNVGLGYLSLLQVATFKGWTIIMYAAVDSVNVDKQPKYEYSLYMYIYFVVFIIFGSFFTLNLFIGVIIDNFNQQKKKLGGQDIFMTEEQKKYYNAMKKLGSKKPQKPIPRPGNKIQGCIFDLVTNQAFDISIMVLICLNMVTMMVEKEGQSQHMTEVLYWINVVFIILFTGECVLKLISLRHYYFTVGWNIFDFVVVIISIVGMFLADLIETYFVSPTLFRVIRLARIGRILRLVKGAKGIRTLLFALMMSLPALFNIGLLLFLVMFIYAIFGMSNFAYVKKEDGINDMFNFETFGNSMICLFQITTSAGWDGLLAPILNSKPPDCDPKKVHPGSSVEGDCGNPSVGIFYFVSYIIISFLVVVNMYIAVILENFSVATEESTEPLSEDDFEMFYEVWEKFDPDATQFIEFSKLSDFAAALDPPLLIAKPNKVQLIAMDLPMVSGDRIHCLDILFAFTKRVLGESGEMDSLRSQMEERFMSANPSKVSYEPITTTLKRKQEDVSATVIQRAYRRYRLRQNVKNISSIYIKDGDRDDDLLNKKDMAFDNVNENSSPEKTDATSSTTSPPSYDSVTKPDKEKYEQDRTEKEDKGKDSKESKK
Chain of Sodium channel protein type 9 subunit alpha (Rattus norvegicus, UniProt O08562) (O08562 whole entry): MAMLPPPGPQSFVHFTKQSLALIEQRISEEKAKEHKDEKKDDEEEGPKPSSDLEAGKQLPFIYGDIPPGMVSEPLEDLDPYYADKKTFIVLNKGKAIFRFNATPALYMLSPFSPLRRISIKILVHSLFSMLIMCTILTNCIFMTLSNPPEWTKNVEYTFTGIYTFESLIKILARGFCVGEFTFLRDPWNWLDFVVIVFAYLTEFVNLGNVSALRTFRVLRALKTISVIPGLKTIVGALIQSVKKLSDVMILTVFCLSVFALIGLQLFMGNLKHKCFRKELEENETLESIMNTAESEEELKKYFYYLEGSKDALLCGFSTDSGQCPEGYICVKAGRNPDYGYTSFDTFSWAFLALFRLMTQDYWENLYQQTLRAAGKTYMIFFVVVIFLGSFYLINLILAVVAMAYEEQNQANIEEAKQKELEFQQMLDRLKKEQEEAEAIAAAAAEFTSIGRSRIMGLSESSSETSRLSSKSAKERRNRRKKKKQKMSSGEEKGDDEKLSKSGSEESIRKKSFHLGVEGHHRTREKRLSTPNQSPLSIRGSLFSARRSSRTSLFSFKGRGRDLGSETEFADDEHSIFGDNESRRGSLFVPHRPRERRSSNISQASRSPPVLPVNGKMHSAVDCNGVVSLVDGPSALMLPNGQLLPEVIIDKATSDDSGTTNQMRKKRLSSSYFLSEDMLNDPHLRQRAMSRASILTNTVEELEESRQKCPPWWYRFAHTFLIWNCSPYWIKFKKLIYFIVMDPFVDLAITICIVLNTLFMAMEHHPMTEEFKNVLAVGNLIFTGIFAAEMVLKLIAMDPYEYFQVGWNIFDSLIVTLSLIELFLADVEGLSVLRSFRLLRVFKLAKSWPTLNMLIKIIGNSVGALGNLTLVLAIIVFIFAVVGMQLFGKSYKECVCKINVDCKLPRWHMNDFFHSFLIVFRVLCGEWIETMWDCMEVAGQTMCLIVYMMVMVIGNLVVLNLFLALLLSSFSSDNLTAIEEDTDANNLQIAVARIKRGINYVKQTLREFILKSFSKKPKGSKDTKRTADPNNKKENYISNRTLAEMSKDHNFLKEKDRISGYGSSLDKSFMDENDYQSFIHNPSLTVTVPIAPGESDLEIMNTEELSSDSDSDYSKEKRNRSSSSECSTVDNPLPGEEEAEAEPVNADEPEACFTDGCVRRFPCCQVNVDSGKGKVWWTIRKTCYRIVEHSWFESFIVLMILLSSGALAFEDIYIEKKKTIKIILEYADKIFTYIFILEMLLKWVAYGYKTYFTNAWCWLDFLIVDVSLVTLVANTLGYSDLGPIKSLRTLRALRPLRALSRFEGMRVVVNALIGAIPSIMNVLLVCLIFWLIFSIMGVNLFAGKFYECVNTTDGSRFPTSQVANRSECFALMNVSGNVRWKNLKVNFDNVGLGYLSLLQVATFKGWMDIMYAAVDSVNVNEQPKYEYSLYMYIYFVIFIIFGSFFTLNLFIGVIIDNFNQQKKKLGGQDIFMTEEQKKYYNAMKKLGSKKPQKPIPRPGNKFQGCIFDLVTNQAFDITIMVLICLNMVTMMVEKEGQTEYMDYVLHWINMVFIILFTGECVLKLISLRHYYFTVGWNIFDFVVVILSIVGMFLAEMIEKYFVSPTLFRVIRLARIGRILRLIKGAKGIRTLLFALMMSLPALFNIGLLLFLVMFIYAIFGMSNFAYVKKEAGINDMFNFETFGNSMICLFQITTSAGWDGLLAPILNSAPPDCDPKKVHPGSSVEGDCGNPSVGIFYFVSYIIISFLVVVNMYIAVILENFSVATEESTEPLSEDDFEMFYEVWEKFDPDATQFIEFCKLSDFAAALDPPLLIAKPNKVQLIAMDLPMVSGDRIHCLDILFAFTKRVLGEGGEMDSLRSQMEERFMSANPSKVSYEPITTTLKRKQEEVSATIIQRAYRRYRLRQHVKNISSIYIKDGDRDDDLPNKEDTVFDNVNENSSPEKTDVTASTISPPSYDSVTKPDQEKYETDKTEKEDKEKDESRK
Chain of Voltage-gated inwardly rectifying potassium channel KCNH2 (Q12809 whole entry): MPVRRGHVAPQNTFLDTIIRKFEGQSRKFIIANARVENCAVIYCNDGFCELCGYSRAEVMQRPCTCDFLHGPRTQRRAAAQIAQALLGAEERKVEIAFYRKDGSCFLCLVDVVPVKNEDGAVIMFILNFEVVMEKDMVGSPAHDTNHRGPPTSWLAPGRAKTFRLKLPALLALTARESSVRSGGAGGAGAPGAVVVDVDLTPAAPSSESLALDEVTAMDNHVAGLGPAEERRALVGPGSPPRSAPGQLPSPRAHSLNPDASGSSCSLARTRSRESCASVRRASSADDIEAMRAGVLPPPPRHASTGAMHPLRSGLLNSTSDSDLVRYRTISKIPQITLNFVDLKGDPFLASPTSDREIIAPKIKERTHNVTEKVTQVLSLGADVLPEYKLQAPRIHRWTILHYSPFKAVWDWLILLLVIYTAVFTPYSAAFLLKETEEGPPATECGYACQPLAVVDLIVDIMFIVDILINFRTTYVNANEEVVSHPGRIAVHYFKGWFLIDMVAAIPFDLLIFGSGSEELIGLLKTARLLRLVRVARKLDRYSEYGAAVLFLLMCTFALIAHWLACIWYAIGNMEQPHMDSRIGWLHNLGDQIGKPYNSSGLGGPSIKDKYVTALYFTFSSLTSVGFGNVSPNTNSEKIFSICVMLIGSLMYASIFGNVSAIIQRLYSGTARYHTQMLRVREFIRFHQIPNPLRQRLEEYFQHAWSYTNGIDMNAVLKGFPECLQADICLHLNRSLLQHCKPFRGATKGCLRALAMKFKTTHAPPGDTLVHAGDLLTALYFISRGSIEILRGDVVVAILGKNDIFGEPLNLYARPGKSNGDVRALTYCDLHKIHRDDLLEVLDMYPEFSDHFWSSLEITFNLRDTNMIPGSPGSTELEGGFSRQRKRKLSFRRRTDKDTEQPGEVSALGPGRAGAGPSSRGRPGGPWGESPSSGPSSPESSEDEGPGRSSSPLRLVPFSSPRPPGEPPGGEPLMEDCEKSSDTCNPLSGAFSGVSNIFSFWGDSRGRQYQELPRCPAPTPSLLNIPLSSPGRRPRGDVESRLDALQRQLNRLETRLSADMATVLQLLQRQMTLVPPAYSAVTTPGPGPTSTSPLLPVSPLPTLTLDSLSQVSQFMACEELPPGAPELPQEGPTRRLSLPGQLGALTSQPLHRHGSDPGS

Consider `COc1cc(-c2cccc(C(F)(F)F)c2)c(F)cc1-c1nccc2cc(S(=O)(=O)Nc3ccon3)ccc12`, for which the IC50 in data set [1] was 4 µM; in [2] it was > 10 µM; in [7], 17 nM; in data set [8], 4 µM; in [9], > 15 µM; in [10], 6.9 µM. Further, the IC50 in [11] was 16 µM. In [3], this molecule showed a clearance of 3.83 mL/min/kg. Further, the microsomal CLint at 1 µM in [4] is < 14 µL/min/mg. In [5], the Tmax was found to be 6 h. For the same molecule, in [6], the CL free was 3.6 L/h/kg. The bioavailability in data set [12] was determined as 54%. The Vd in data set [13] amounted to 0.56 L/kg.
